# Experimental data as given in PMC4000071 (Journal of Toxicologic Pathology, 2014).
# Experiments:
# [1] = cited from earlier work
# 1-month = format: in vivo, beagle dogs; conditions: dog; for mean brain concentration relative to that at 2.3 mg/kg: 4 weeks
# Outline: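 Beagles (7 males, 5 females) were dosed once daily by oral gavage for 4 weeks at 0, 2.3, 14 or 47 mg/kg/day. The vehicle was 0.1 M lactic acid in water (pH 3.0) at 5 mL/kg. Plasma was sampled on Days 1, 7 and 28. At necropsy, brain stem, hippocampus and frontal lobe were taken for drug measurement. Terminal plasma and brain concentrations are reported.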
# adrenergic α1A receptor = target: T1, adrenergic α1A receptor (Homo sapiens, UniProt P35348); assay: secondary pharmacology screens, α1A; format: biochemical; conditions: 10 µM
# T1 sequence (P35348 1-466): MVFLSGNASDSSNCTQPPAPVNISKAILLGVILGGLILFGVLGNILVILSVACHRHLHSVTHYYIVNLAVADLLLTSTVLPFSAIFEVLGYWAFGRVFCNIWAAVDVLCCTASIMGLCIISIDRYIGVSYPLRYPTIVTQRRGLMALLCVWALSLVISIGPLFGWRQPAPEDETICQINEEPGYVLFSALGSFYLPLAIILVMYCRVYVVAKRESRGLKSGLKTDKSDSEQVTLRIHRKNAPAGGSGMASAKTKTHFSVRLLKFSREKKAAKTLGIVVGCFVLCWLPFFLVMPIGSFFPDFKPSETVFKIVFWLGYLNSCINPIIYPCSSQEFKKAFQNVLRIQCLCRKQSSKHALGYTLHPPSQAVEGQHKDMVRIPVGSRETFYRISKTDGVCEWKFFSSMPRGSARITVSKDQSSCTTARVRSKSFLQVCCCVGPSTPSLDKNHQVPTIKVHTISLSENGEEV
# healthy volunteers = conditions: single ascending oral doses from 1 to 40 mg; cited from earlier work
# guinea pig = conditions: 0.6 µmol/kg. p.o.; cited from earlier work
# rat = assay: 14-day rat study; format: in vivo; conditions: 14-day study, unpublished data
# brain 5-HT1B receptors = conditions: non-human primates; cited from earlier work
# adrenergic α1B receptor = target: T2, adrenergic α1B receptor (Homo sapiens, UniProt P35368); assay: secondary pharmacology screens, α1B; format: biochemical; conditions: 10 µM
# T2 sequence (P35368 1-520): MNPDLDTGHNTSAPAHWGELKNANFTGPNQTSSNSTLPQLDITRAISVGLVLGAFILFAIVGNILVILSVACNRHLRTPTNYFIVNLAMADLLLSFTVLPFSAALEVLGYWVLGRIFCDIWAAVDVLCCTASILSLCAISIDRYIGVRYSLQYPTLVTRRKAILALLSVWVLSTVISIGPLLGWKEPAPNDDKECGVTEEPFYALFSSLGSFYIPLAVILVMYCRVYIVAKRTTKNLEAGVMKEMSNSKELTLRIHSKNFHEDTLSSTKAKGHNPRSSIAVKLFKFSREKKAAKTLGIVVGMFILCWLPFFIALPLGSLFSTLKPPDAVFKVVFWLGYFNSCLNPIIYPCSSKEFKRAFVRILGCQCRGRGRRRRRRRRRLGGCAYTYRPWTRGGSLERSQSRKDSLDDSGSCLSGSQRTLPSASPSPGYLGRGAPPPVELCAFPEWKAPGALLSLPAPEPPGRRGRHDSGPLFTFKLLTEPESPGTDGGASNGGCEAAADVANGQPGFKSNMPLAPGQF
# beagle dogs = assay: 3-month toxicity study, in-life, clinical pathology and pathology; format: in vivo
# Outline: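 Beagles aged 9 months received 0, 7, 15 or 30 mg/kg/day by oral gavage for 3 months in 0.1 M lactic acid (pH 3.0). Groups were 3/sex/dose, with 3/sex added for 5-week recovery in control and high dose. Neurologic examination was done. Clinical pathology: pretest, Weeks 6, 13, end of recovery. Full tissue list including dorsal root ganglia. Eyes/optic nerve fixed in Davidson's, sciatic nerve in Bouin's, others in formalin. Sections ~5 µm, H&E.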
# [2] = Female 15 mg/kg/day (N=3), 3 months
# [3] = Female 15 mg/kg/day (N=3), 3 months, highest incidence shown
# [4] = Female 30 mg/kg/day (N=2), after 5 weeks of recovery
# [5] = Female 30 mg/kg/day (N=5), after 3 months of dosing
# [6] = Male 7 mg/kg/day (N=3), 3 months, highest incidence shown
# [7] = Male 15 mg/kg/day (N=3), 3 months
# [8] = Male 15 mg/kg/day (N=3), 3 months, highest incidence shown
# [9] = Male 30 mg/kg/day (N=3), 3 months
# [10] = Male 30 mg/kg/day (N=3), 3 months, highest incidence shown
# [11] = Male 30 mg/kg/day (N=3), after 5 weeks of recovery
# [12] = Male 30 mg/kg/day (N=6), after 3 months of dosing
# [13] = dog, 30 mg/kg/day 3 months then 5-week recovery
# [14] = dog, 30 mg/kg/day males, Week 3 until end of dosing
# [15] = dog, 30 mg/kg/day, after 3 months
structure (smiles),measurement,setting,value
"COc1cc2c(c(N3CCN(C)CC3)c1)O[C@@H](C(=O)Nc1ccc(N3CCOCC3)cc1)CC2 [AZD3783, (2R)-6-methoxy-8-(4-methylpiperazin-1-yl)-N-(4-morpholin-4-ylphenyl) chromane-2-carboxamide]",blood brain barrier crossing,[1],readily crosses the blood brain barrier
same,mean brain concentration relative to that at 2.3 mg/kg,1-month; 14 mg/kg,38 fold
same,mean brain concentration relative to that at 2.3 mg/kg,1-month; 47 mg/kg,460 fold
same,brain/plasma concentration ratio,"1-month; across the dose range, after 4 weeks of dosing",approximately 4
same,activity at adrenergic α1A receptor,adrenergic α1A receptor,antagonist
same,tolerability,healthy volunteers,well tolerated
same,anxiolytic and anti-depressant efficacy,guinea pig,elicit effects indicative of anxiolytic and anti-depressant efficacy
same,extracellular serotonin in the brain,guinea pig,increase extracellular serotonin in the brain
same,PLD in tissues,rat,dose-dependent PLD in a limited number of tissues
same,binding to brain 5-HT1B receptors (PET),brain 5-HT1B receptors,bind dose-dependently
same,activity at adrenergic α1B receptor,adrenergic α1B receptor,antagonist
same,"D.R. ganglion: cerv., thoracic, lumbar: Vacuolation; ganglion cell (incidence)","beagle dogs; Female 7 mg/kg/day (N=3), 3 months, highest incidence shown",2
same,Ophthalmologic finding: Normal (number of dogs),"beagle dogs; Female 7 mg/kg/day (N=3), after 3 months of dosing",3
same,Brain: Degeneration/necrosis; neuronal (incidence),beagle dogs; [2],1
same,Brain: Degeneration: nerve fiber (incidence),beagle dogs; [2],1
same,Brain: Gliosis (incidence),beagle dogs; [2],1
same,Brain: Vacuolation: neuronal (incidence),beagle dogs; [2],2
same,"D.R. ganglion: cerv., thoracic, lumbar: Inflammation (incidence)",beagle dogs; [3],2
same,"D.R. ganglion: cerv., thoracic, lumbar: Vacuolation; ganglion cell (incidence)",beagle dogs; [3],3
same,Ophthalmologic finding: Normal (number of dogs),"beagle dogs; Female 15 mg/kg/day (N=3), after 3 months of dosing",3
same,Ophthalmologic finding: Chorioretinal scar (number of dogs),beagle dogs; [4],1
same,Ophthalmologic finding: Normal (number of dogs),beagle dogs; [4],1
same,Ophthalmologic finding: Retinal detachment (number of dogs),beagle dogs; [4],1
same,Ophthalmologic finding: Normal (number of dogs),beagle dogs; [5],2
same,Ophthalmologic finding: Retinal detachment (number of dogs),beagle dogs; [5],2
same,Ophthalmologic finding: Retinal hemorrhage (number of dogs),beagle dogs; [5],2
same,Ophthalmologic finding: Vitreal hemorrhage (number of dogs),beagle dogs; [5],1
same,"D.R. ganglion: cerv., thoracic, lumbar: Inflammation (incidence)",beagle dogs; [6],1
same,"D.R. ganglion: cerv., thoracic, lumbar: Vacuolation; ganglion cell (incidence)",beagle dogs; [6],1
same,Ophthalmologic finding: Normal (number of dogs),"beagle dogs; Male 7 mg/kg/day (N=3), after 3 months of dosing",3
same,Brain: Degeneration: nerve fiber (incidence),beagle dogs; [7],1
same,Brain: Vacuolation: neuronal (incidence),beagle dogs; [7],3
same,"Eye/Optic nerve: Degeneration, optic nerve fiber (incidence)",beagle dogs; [7],1
same,Eye/Optic nerve: Inflammation: retina (incidence),beagle dogs; [7],1
same,"D.R. ganglion: cerv., thoracic, lumbar: Degeneration: nerve fiber (incidence)",beagle dogs; [8],2
same,"D.R. ganglion: cerv., thoracic, lumbar: Inflammation (incidence)",beagle dogs; [8],2
same,"D.R. ganglion: cerv., thoracic, lumbar: Vacuolation; ganglion cell (incidence)",beagle dogs; [8],3
same,Ophthalmologic finding: Normal (number of dogs),"beagle dogs; Male 15 mg/kg/day (N=3), after 3 months of dosing",3
same,Brain: Degeneration/necrosis; neuronal (incidence),beagle dogs; [9],3
same,Brain: Degeneration: nerve fiber (incidence),beagle dogs; [9],3
same,Brain: Gliosis (incidence),beagle dogs; [9],3
same,Brain: Inflammation: perivascular (incidence),beagle dogs; [9],3
same,Brain: Vacuolation: neuronal (incidence),beagle dogs; [9],3
same,"Eye/Optic nerve: Degeneration, optic nerve fiber (incidence)",beagle dogs; [9],1
same,Eye/Optic nerve: Inclusion: retina (incidence),beagle dogs; [9],3
same,Eye/Optic nerve: Inflammation: retina (incidence),beagle dogs; [9],1
same,Sciatic nerve: Degeneration: nerve fiber (incidence),beagle dogs; [9],1
same,"D.R. ganglion: cerv., thoracic, lumbar: Degeneration: nerve fiber (incidence)",beagle dogs; [10],3
same,"D.R. ganglion: cerv., thoracic, lumbar: Inflammation (incidence)",beagle dogs; [10],2
same,"D.R. ganglion: cerv., thoracic, lumbar: Vacuolation; ganglion cell (incidence)",beagle dogs; [10],3
same,"Spinal cord, cerv., thoracic, lumbar: Degeneration: nerve fiber (incidence)",beagle dogs; [10],2
same,Ophthalmologic finding: Chorioretinal scar (number of dogs),beagle dogs; [11],2
same,Ophthalmologic finding: Tepatum hyperreflectivity (number of dogs),beagle dogs; [11],1
same,Ophthalmologic finding: Normal (number of dogs),beagle dogs; [12],2
same,Ophthalmologic finding: Retinal detachment (number of dogs),beagle dogs; [12],2
same,Ophthalmologic finding: Retinal hemorrhage (number of dogs),beagle dogs; [12],3
same,Ophthalmologic finding: Vitreal hemorrhage (number of dogs),beagle dogs; [12],1
same,GLDH increase vs pretest,"beagle dogs; decedent female, 30 mg/kg/day",2 fold
same,WBC increase vs pretest,"beagle dogs; decedent female, 30 mg/kg/day",< 2 fold
same,neutrophils increase vs pretest,"beagle dogs; decedent female, 30 mg/kg/day",2 fold
same,bile increase vs pretest,"beagle dogs; decedent female, 30 mg/kg/day, Day 84",5 fold
same,brain findings after recovery,beagle dogs; [13],extensive neuronal loss accompanied by marked astrogliosis
same,reversibility of pathological lesions (except thymus and bone marrow),beagle dogs; [13],still present after the 5-week recovery period
same,ALT group mean elevation vs. pretest,beagle dogs; [14],ca. 2 fold
same,GLDH group mean elevation vs. pretest,beagle dogs; [14],ca. 4 fold
same,platelet counts increase,beagle dogs; [15],24–30%
same,reticulocytes (% and total count) decrease,beagle dogs; [15],42–50%
same,NOEL,"beagle dogs; dog, 3-month study",not established
same,severity of lesions in the brain,"beagle dogs; dog, 3-month, 15 and 30 mg/kg/day",dose-related and ranged from slight to moderate
same,ophthalmologic observations,"beagle dogs; dog, 3-month, Week 6 examination",No treatment-related ophthalmologic observations
same,gallbladder microscopic findings,"beagle dogs; dog, 3-month, all treated groups",pigment deposit (lamina propria) was noted in all animals in the treated groups
